High-throughput results: PubChem BioAssay, several laboratories
Compounds with a hit are over-represented: about 3.8% of the library has one in this group of screens.
HSF-1 act = increases HSF-1 driven luciferase reporter signal. NIH3T3-HGL HSF-1 luciferase reporter, MG132, 8 h; 100% = twice DMSO control signal. activation, % at 9 µM. 300,000 compounds, 1.7% hits. AID 504408;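 active means mean replicate activation of at least 50% with a set share of replicates each reaching 50%; inconclusive means only one of those two conditions met; inactive means mean below 50% and too few replicates reaching it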;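 further: 0% = median of the neutral control wells and 100% = twice that signal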
HSP90 inh = blocks HSP90-mediated luciferase refolding in reticulocyte lysate; Rabbit reticulocyte lysate, luciferase refolding luminescence, 3 h; inhibition, % at 5.6 µM; 290,000 compounds, 0.91% hits; AID 1789;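 active means inhibition above the screen-wide mean plus 3 SD, computed separately per campaign, cut at about 16% in these data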;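 further: 0% = DMSO wells and 100% = 60 µM geldanamycin wells; inhibitors lower the luminescence because luciferase stays unfolded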
Hep lipid drop = hepatic lipid droplet formation modulation; AML12 mouse hepatocytes, oleate lipid droplets, BODIPY imaging; 240,000 compounds, 0.4% hits; AID 1656; inhibition, % at 6.5 µM;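 active means lipid droplet intensity inhibited by at least 50%, with more than 500 cells counted; inconclusive means wells with under 300 cells, treated as cytotoxic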
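System: AML12 hepatocytes (mouse). Probe or stimulus: oleic acid at 100 µM to induce lipid droplet formation. Times: overnight treatment with compound plus oleate. Detection: Image-based BODIPY and DAPI two-channel analysis. Evaluation: percent inhibition of filter-corrected integrated lipid droplet intensity per well.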
HCV NS3 hel inh = blocks Hepatitis C virus NS3 helicase unwinding; NS3 helicase DNA unwinding, Cy5 molecular beacon fluorescence; inhibition, % at 10.9 µM; 290,000 compounds, 0.56% hits; AID 1800;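 active means inhibition above the mean of all tested compounds plus 3 SD, set per campaign, cut at about 35% in these data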;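 further: 0% = DMSO wells and 100% = thioflavine S control wells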
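Assay system: hepatitis C virus NS3 helicase domain fragment enzyme. Also added: annealed dual-labelled DNA beacon duplex, ATP-started. Timing: 1 h reaction at 25 °C, ATP-initiated. Technique: Cy5 fluorescence at 0 and 60 min, beacon hairpin quenching. Evaluation: % inhibition of unwinding. Replication: one well per compound.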
HSF1 inhib = HSF1 inhibition; NIH3T3-HGL HSE-luciferase, MG132-induced, luminescence 8 h; hits give low values; activity change, negative = inhibition, % at 7.5 µM (by protocol); 300,000 compounds, 0.77% hits;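 active means more than half of replicate wells show activity change below -50%, luminescence cut by over half; inconclusive means some wells, but at most half, below -50%; inactive means no replicate well below -50%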;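 further: luciferase reports HSF-1 transcriptional activity via heat shock element; 0% = median of DMSO wells and -100% = zero luminescence signal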
* = called active by the depositor; ? = inconclusive; nt = no result shown.

SMILES	HSF-1 act	HSP90 inh	Hep lipid drop	HCV NS3 hel inh	HSF1 inhib
C=CCn1c(O)c(C(CC)=NCc2ccco2)c(=O)[nH]c1=O	66*	-5	-31	0	21
Cc1ccc(-n2nc(C)c3c2NC(=O)CSC3c2ccc3c(c2)OCO3)cc1 (configuration not stated)	-68	0	nt	6	-63*
CC1=CC2OC3CC4OC(=O)C=CC=CC(=O)OCCC(C)C(O)C(=O)OCC2(CC1O)C4(C)C31CO1 (configuration not stated)	92*	nt	nt	nt	92*
COC1C(C)OC(OC2CC(C)(O)Cc3cc4c(c(O)c32)C(=O)c2c(O)cc3c(c2C4=O)OC2OC3(C)C(O)C(N(C)C)C2O)C(OC)C1(C)OC (configuration not stated)	71*	nt	nt	nt	71*
Cc1cccn2c(=O)c3c(nc12)N1CCC(Cc2ccccc2)CC1C1(C3)C(=O)N(C)C(=O)N(C)C1=O (configuration not stated)	56*	0	-2	0	10
O=C1NC(=O)[C@]2(Cc3ccccc3N3CCN(c4ccccc4)CC32)C(=O)N1Cc1ccccc1 (some centres not stated)	65*	-1	nt	8	22
O=C1NC(=S)NC(=O)C1=Cc1cccn1-c1ccc(O)cc1	154*	1	-6	21	139
COc1cc(O)cc2c1C(=O)OC(C)CCCC(=O)CCC/C=C\2 (configuration not stated)	107*	-3	-12	-14	65
COc1ccccc1N1CCN(Cc2cccc(OC)c2O)CC1	88*	0	nt	-10	60
Cn1c(O)c(Cc2ccc(OCc3ccccc3)cc2)c(=O)n(C)c1=O	9	-6	-3	-6	10
C=C1C(=O)O[C@@H]2C[C@@H](C)[C@@H]3C=CC(=O)[C@@]3(C)[C@@H](O)[C@H]12	-93	nt	-109	nt	-92*
C[C@H]1CCCC(=O)CCC/C=C/c2cc(O)cc(O)c2C(=O)O1	24	7	-23	-3	5
COc1cc(/C=C/[N+](=O)[O-])ccc1O	274*	4	-16	0	234
CCOC(=O)c1c(-n2c(C)cc(/C=C3/C(=O)NC(=O)N(CC)C3=O)c2C)sc2c1CCCC2	-10	-1	nt	7	-11
O=C1N[C@@H](Cc2ccccc2)C(=O)N2[C@H]1C[C@H]1c3ccccc3N(OOSc3ccccc3)[C@H]12	-37	nt	nt	nt	-20
CC1(C)CN=C(NCc2ccccc2)S1	-5	23*	nt	-13	2
CN(C)CCc1nc2ccccc2c(=O)n1-c1ccccc1	81*	-1	-14	-5	33
C/C1=C\[C@@H](C)C/C=C/[C@H]2[C@@H]3O[C@]3(C)[C@@H](C)[C@H]3[C@H](Cc4c[nH]c5ccccc45)NC(=O)[C@]32C(=O)/C=C/C(=O)[C@@H]1O	111*	3	8	11	91
CCOc1cc2c(cc1OCC)-n1cccc1C(c1cccc(OCC)c1O)NC2 (configuration not stated)	51*	3	3	-35	29
C[C@@H]1C[C@H]2OC(=O)C3(CO3)[C@H]2[C@H](O)[C@]2(C)C(=O)C3OC3[C@@H]12 (some centres not stated)	28	nt	-6	nt	8
N#CCCn1cc(C(=O)Nc2ccc([N+](=O)[O-])cc2)c(-c2ccccc2)n1	-78	-4	-8	-7	-71*
CCCCn1c(NC(=O)c2ccco2)c(C(=O)OCC)c2nc3ccccc3nc21	71*	8	nt	23	58
CCCCn1c(O)c(C(C)=Nc2ccc(C(=O)O)cc2)c(=O)[nH]c1=O	5	0	nt	14	-11
COc1ccccc1-n1c(-c2ccccc2Cl)nc2ccccc2c1=O	-1	-1	-7	-3	2
CCN1C(=O)NC(=O)/C(=C/c2cc(C)n(-c3sc(C)c(C)c3C#N)c2C)C1=O	-68	0	6	18	-56*
SMILES	HSF-1 act	HSP90 inh	Hep lipid drop	HCV NS3 hel inh	HSF1 inhib
C=CCn1c(O)c(C(C)=NCc2ccco2)c(=O)[nH]c1=O	13	2	12	10	9
Cc1ccc(S(=O)(=O)N2CCN(C(=O)COC(=O)Cc3ccccc3)CC2)c(C)c1	-18	nt	nt	nt	2
S=C1CN=C(c2ccccc2)c2cc(Cl)ccc2N1	65*	1	2	0	32
CC1(C)CN=C(Nc2nc3ccccc3s2)S1	54*	12	13	-17	25
Cn1c(O)c(C=NCCN2CCOCC2)c(=O)n(C)c1=S	2	1	0	10	-4
CCN(CC)c1ccc(/C=C/[N+](=O)[O-])cc1	?	7	-12	-6	34
CC(=O)OC1C(=O)OCC23CCC4(C)OC4C2OC2CC(OC(=O)C=CC=CC(=O)OCCC1C)C3(C)C21CO1 (configuration not stated)	92*	nt	nt	nt	92*
O=C(Cc1ccccc1)Oc1ccccc1N1C(=O)CCC1=O	-70	-1	3	-5	-62*
CN1C(=O)/C(=C/c2cccn2-c2ccc3ccccc3c2)C(=O)NC1=S	25	6	8	18	3
CCCCn1c(NS(=O)(=O)c2ccc(C)cc2)c(C(=O)OCC)c2nc3ccccc3nc21	8	1	-1	16	6
CCCc1nc2ccccc2c(=O)n1-c1ccc(OC)cc1	0	-2	nt	-2	-9
CC(O)C1C=CC=CC(=O)OC2CC3OC4C5OC5(C)CCC4(COC(=O)C4OC4(C)C(O)CO1)C2(C)C31CO1 (configuration not stated)	91*	nt	nt	nt	91*
Cc1cnc(NC(=O)CN2CCCCC2)s1	-4	0	4	3	1
CN(CCc1ccccc1)Cc1c[nH]c2ccccc12	0	1	-13	-1	8
CC(=O)O[C@H]1CC[C@@]2(C)[C@H](C1)C(=O)C[C@H]1[C@@H]3CC[C@@H]4[C@@H](CN5C[C@@H](C)CC[C@H]5[C@@]4(C)O)[C@@H]3C[C@@H]12	-1	-3	nt	-3	2
CC(=O)NC(Cc1ccc(N(CCCl)CCCl)cc1)C(=O)NC(CC(C)C)C(=O)O (configuration not stated)	-9	-3	-17	-13	5
O=C1CN=C(c2ccccc2)c2c(sc3c2CCCC3)N1	9	-1	-4	-5	10
COc1cc(C2NCc3ccccc3-n3cccc32)ccc1O (configuration not stated)	54*	-2	12	-6	16
O=C(Cc1ccccc1)Oc1ccc(N2C(=O)CCC2=O)cc1	-4	4	4	3	-8
COC(=O)C1=C(c2ccccc2)C[C@@H]2CC[C@H]1N2C(=O)N1CCCC1	3	nt	nt	nt	-3
CCOC(=O)c1ccc(N=C(C)c2c(O)[nH]c(=O)[nH]c2=O)cc1	-62	0	-12	9	-63*
c1ccc(CNC2=NCCS2)cc1	-2	1	1	3	0
